This is a sample that favours compounds with a hit; in the whole collection about 4.9% have one here.
STAT1 blocker = inhibitors of IFN-gamma induced STAT1 signaling; NIH 3T3 STAT1-luciferase reporter, luminescence; inhibition, % at 5.5 µM; hit rate 0.35% among 200,000;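 active = inhibition above a set limit, the mean inhibition across all tested compounds plus 3 SD, cut at about 34% in these data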;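 note: 0% = IFN-gamma with DMSO and 100% = IFN-gamma with 300 µM nifuroxazide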
STAT3 act = increases IL-6 driven STAT3 reporter signal | U3A cells, IL-6 STAT3-luciferase reporter, luminescence; 100% = signal with IL-6 EC80 alone | activation (% of control), % at 5.6 µM | hit rate 0.91% among 190,000 | AID 871;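 active = activation above the screen-wide mean of compound activation plus 3 SD, cut at about 130% in these data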;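 note: 0% = background luminescence of wells with medium and substrate only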
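Material: human STAT1-deficient U3A cells with stable STAT3-luciferase reporter / Probe or stimulus: IL-6 stimulus at 33 ng/mL final / Schedule: 1 h compound pre-exposure, 6 h IL-6 stimulation, 37 °C / Technique: luminescence / Read-out basis: percent of IL-6-only median luminescence / Control set: IL-6-only high control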
NF-kB neuron act = NF-kB expression increase, human neuronal cells. hit rate 1.6% among 190,000. fold change at 12.5 µM. NF-kB reporter expression; stronger effect = higher value. AID 1239; in the data active = fold change above about 3.3
STAT3 blocker = reduces IL-6 driven STAT3 reporter signal; hit rate 0.89% among 190,000; inhibition, % at 5.5 µM; U3A cells, IL-6 STAT3-luciferase reporter, luminescence; host cell line lacks STAT1;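 active = inhibition above the mean inhibition across all screened compounds plus 3 SD, cut at about 44% in these data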;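 note: 0% = DMSO only wells and 100% = 100 µM nifuroxazide control wells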
APP 5'UTR act = APP 5'UTR luciferase reporter activation | activation, % at 2 µM | SH-SY5Y APP 5'UTR luciferase reporter, luminescence; zero percent = DMSO vehicle wells | hit rate 1% among 190,000 | AID 1276;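 active = activation above a set limit, based on mean plus 3 SD of controls, cut at about 140% in these data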
STAT1 activator = STAT1 signaling activation | NIH 3T3 STAT1-luciferase reporter, IFN-gamma, luminescence; 100% = IFN-gamma alone, no compound | activation (% of control), % at 5.5 µM | hit rate 2.6% among 200,000;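 active = activation above the screen-wide mean activation plus 3 SD, cut at about 130% in these data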;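 note: raw ratio to IFN-gamma control signal so 100% means no change and 0% no light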
Active calls of the source: *.

SMILES | STAT1 blocker | STAT3 act | NF-kB neuron act | STAT3 blocker | APP 5'UTR act | STAT1 activator
Cc1ccc(C2=N/C(=C/N3CCOCC3)C(=O)O2)cc1 | -31 | 106 | 2.5 | -2 | 81 | 129*
CN1C(=O)C(c2nnc(Nc3cccc4ccccc34)s2)C2CC1(C)Oc1ccccc12 (stereo not given) | -8 | 102 | 0.76 | -4 | 3 | 107
COC(=O)c1sccc1NC(=O)c1ccccc1 | -9 | 98 | 1.1 | 8 | 8 | 108
N#CC1=C(N)OC2=C(CCc3ccccc32)C1c1ccccc1 (stereo not given) | -5 | 113 | 4.7* | -10 | -96 | 104
CCOC(=O)C/C(C)=N/NC(=O)Nc1ccccc1 | -34 | 111 | 1.1 | -3 | 25 | 131*
O=Cc1c(OCc2ccccc2)ccc2ccccc12 | -39 | 102 | 1.9 | 5 | 50 | 134*
Cc1ccc(-n2nc(C)c3c2OC(N)=C(C#N)C3c2ccccc2F)cc1 (stereo not given) | 18 | 146* | 1 | -43 | -47 | 84
O=C(CSc1ccccn1)N/N=C/C=C/c1ccccc1 | -10 | 113 | 1.4 | -15 | -3 | 109
CCOC(=O)CN1C(=O)CN(c2ccc(C)cc2)C1=O | 1 | 104 | 1.6 | 1 | 31 | 99
O=C(O)C(=O)/C(=C\c1ccc([N+](=O)[O-])cc1)c1ccc2ccccc2n1 | -58 | 94 | 1.2 | 9 | 117 | 150*
O=C(CSc1nnc(SCc2ccccc2)s1)N/N=C/c1c[nH]c2ccccc12 | 1 | 90 | 1.1 | 22 | -6 | 98
Cn1c(-c2cccc([N+](=O)[O-])c2)cnc1NCc1ccc(C#N)cc1 | 4 | 96 | 0.47 | 11 | 9 | 96
O=C1c2ccccc2C(=O)N1CCN1CCc2ccccc21 | -35 | 101 | 1.2 | 2 | 23 | 132*
CCCC(=O)NC(Nc1c(C)n(C)n(-c2ccccc2)c1=O)C(Cl)(Cl)Cl (stereo not given) | 1 | 101 | 1.2 | 6 | 8 | 98
CC1Cc2cc(/C(O)=C3/C(=O)C(=O)N(CCCn4ccnc4)C3c3ccco3)ccc2O1 (stereo not given) | -35 | 97 | 0.75 | 8 | 91 | 132*
Cn1c(CC(=O)Nc2ccccc2)c(Sc2ccccc2)c2ccccc21 | 1 | 135* | 0.87 | -36 | -1 | 99
CCN(CC)CCn1c(NC(=O)c2ccc(C(F)(F)F)cc2)nc2ccccc21 | -9 | 107 | 1.1 | -5 | -9 | 106
O=C(c1ccccc1)c1cccc(NC(=O)c2ccco2)c1 | -32 | 101 | 1.9 | 2 | 39 | 129*
CCc1nnc(NC(=O)CSc2nc3cccnc3n2Cc2ccccc2)s1 | -1 | 93 | 1.2 | 10 | -10 | 101

Screening data from PubChem BioAssay.
